Source: PubChem BioAssay (several laboratories)
TPT1 inhibitor: Candida albicans TPT1 enzyme inhibitors, primary screen, biochemical, fluorescence polarization. 300,000 tested, 0.81% active. AID 1962, 2009. recombinant caTPT1, FP RNA substrate dephosphorylation. inhibition, % at 5 µM. tRNA 2'-phosphotransferase TPT1 (Candida albicans SC5314);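 active = inhibition above the mean of all tested compounds plus 3 SD, set per screening campaign, cut at about 24% in these data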;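 also: plate controls were DMSO alone for no effect and ferristatin control at 100 nM for full effect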
aDG glyco act: activators of alpha-DG glycosylation, primary screen, uHTS, Pro5-aDG cells, AlphaScreen. alpha-DG glycosylation AlphaScreen (IIH6); 0% Pro5, 100% B10-LARGE cell signal. activation, % at 10 µM. 360,000 tested, 0.22% active;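 active = activation of at least 8% versus controls, or a plate z-score of at least 8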;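 also: Pro5 are CHO cells carrying HIG-tagged alpha-DG that lacks glycosylation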
CSN inh: inhibitors of CSN-mediated cullin deneddylation, primary screen, biochemical, fluorescence polarization, uHTS | COP9 signalosome complex subunit 5 (Homo sapiens), Q92905 | Purified CSN, SCF-Nedd8-OG deneddylation | inhibition, % at 12.5 µM | 360,000 tested, 0.38% active | AID 651999, 2013;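 active = pattern-corrected inhibition above about 35%, with an unprinted fluorescence ratio check between 0.5 and 1.5, limit read from the data, passing the limit was not always enough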;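 also: 0% = enzyme with substrate and 100% = substrate without enzyme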
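assay system = purified human Csn5 enzyme expressed in HEK293T cells | amount = 0.24 nM enzyme | buffer or medium = Tris/NaCl/DTT buffer, pH 7.5 | reagent = 10 nM SCFSkp2-Nedd8OG | compound = one concentration, 12.5 µM, 0.25% DMSO | times = 90 min reaction at room temperature | signal = FP | read-out basis = % inhibition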
Rpn11 block: Rpn11 (PSMD14) deubiquitinase inhibitors, primary screen, biochemical, fluorescence polarization, uHTS; 26S proteasome non-ATPase regulatory subunit 14 (Homo sapiens), O00487; human 26S proteasome, Ub4-pepOG fluorescence polarization; 20S core pre-blocked with epoxomicin; inhibition, % at 20 µM; 360,000 tested, 0.59% active; AID 588493, 2011;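 active = inhibition at 20 µM, scaled to each plate's controls, above about 33%, limit read from the data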
Xi reactivation: activators of inactive X chromosome reactivation, primary screen, imaging, XiGFP fibroblasts, GFP high-content imaging, set 2; XiGFP mouse fibroblasts, % GFP-positive cells imaging, 3 d; cells co-treated with 5-aza-dC sensitizer; scaled so ellipticine positive control = 100%; activation, % at 7.58 µM; 360,000 tested, 0.055% active; AID 743238, 2013;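 active = mean normalized replicate activation at least 10% and every replicate at or above 10%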;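 also: 0% = median of on-plate neutral control wells and 100% = ellipticine 6 µM median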
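System: 68-5-11 XiGFP fibroblast line; Timing: 3 days compound exposure; Compound dosing: one concentration, pinned; Benchmarks: positive control ellipticine, 6 µM final; Buffer or medium: DMEM containing 5-aza-dC.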
HNF4A DNA FP: change in binding of human HNF4A to DNA, primary screen, biochemical, fluorescence polarization, FITC-DNA; AID 1224865, 2016; 360,000 tested, 0.3% active; activity change, % at 10 µM; 1 h; in the data active = activity change above about 30%, passing the limit was not always enough
Target sequence (P41235 whole entry, looked up): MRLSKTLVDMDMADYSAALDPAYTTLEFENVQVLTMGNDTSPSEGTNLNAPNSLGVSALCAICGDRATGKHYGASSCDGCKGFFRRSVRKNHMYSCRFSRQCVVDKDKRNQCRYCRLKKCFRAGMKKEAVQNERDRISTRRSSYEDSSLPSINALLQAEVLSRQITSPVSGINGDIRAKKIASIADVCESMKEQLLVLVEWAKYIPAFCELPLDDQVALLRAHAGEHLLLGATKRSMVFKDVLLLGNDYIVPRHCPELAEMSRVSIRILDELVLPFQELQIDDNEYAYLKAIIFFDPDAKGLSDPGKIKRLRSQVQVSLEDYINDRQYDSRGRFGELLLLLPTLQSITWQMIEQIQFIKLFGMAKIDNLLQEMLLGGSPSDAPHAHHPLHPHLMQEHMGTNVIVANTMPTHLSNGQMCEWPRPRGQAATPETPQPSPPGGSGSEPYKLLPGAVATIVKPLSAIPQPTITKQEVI
TPT1 inh confirm: Candida albicans TPT1 inhibitors, confirmation, biochemical, fluorescence polarization, triplicate. shares compounds with TPT1 inhibitor. recombinant caTPT1, RNase T1 coupled. inhibition, % at 5 µM. 2,400 tested, 74% active. AID 2149, 2009;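 active = inhibition above the primary screen limit, the mean inhibition of all tested compounds plus 3 SD, cut at about 25% in these data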
RNase T1 inh: RNase T1 inhibitors, counter-screen for TPT1 inhibitor project, biochemical, fluorescence polarization. shares compounds with TPT1 inhibitor. RNase T1 cleavage, 1536-well. inhibition, % at 5 µM. 2,400 tested, 83% active;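 active = inhibition above the solvent-only control well mean plus 3 SD, limit set per screening run, cut at about 23% in these data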;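 also: plate controls were DMSO wells with enzyme for no effect and wells without RNase T1 for full effect; inhibitors block cleavage so intact labeled substrate keeps polarization high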
Target sequence (P00651 whole entry, looked up): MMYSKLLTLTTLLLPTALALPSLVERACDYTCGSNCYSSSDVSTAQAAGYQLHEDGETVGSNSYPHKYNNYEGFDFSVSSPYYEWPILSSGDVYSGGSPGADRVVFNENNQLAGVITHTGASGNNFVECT
Numbers without * were called inactive. This is a sample that favours compounds with a hit; in the whole collection about 1.3% have one here.

For N#CC(C#N)=C/C(C#N)=C(/N)N1CCN(c2ccc(Cl)cc2)CC1 the results were TPT1 inhibitor 56*, aDG glyco act 2, CSN inh 4, Rpn11 block 14, HNF4A DNA FP 1, TPT1 inh confirm 15 and RNase T1 inh 21.
For C[C@H](CO)N1C[C@H](C)[C@H](CN(C)C(=O)Cc2cccnc2)Oc2cc(C3=CCCCC3)ccc2S1(=O)=O the results were Xi reactivation 0.
For CCC(=O)N1C[C@@H](O)COC[C@H]2O[C@H](CC(=O)NCc3ccccc3Cl)CC[C@@H]21 the results were Xi reactivation 0.
`CCN(CC)c1ccc(/C=C2/C(=O)c3ccc(C(=O)O)cc3C2=O)cc1` gave TPT1 inhibitor 136*, aDG glyco act 0, CSN inh 90, Xi reactivation 0, HNF4A DNA FP 82*, TPT1 inh confirm 121* and RNase T1 inh 114*.
For COC(=O)C[C@H]1C[C@@H]2c3cc(NC(=O)Nc4ccc(C(F)(F)F)cc4)ccc3O[C@@H]2[C@H](CO)O1 the results were Xi reactivation 0.
`Cc1ccc(N/C=C/C(=O)c2ccco2)c(O)c1` gave TPT1 inhibitor 29*, aDG glyco act 0, CSN inh 2, Rpn11 block 39, Xi reactivation 0, HNF4A DNA FP 9, TPT1 inh confirm 46* and RNase T1 inh 55*.
For CCNc1ccc(Br)cc(C(=O)/C=C/c2ccc(Cl)cc2Cl)c1=O the results were TPT1 inhibitor 69*, aDG glyco act 0, CSN inh 28, Rpn11 block 24, HNF4A DNA FP 15, TPT1 inh confirm 85* and RNase T1 inh 92*.
`COc1ccc(/C=C2\Oc3cc(OC(=O)N4CCOCC4)ccc3C2=O)c(OC)c1` gave TPT1 inhibitor 111*, aDG glyco act 0, CSN inh 44*, Rpn11 block 29, Xi reactivation 0, HNF4A DNA FP 99*, TPT1 inh confirm 44* and RNase T1 inh 65*.
COc1ccc(NC(=O)Nc2cccc3c2O[C@@H](CN(C)CC2CCCCC2)[C@H](C)CN([C@@H](C)CO)C3=O)cc1 was read as Xi reactivation 5.
Screening Cc1noc(C)c1NC(=O)N(C)C[C@H]1Oc2ncc(C#CC(C)C)cc2C(=O)N([C@@H](C)CO)C[C@@H]1C returned Xi reactivation 0.
c1ccc(-n2cnnc2SCc2nc3ccccc3s2)cc1 was read as TPT1 inhibitor 33*, aDG glyco act 0, CSN inh 10, Rpn11 block 17, HNF4A DNA FP 18, TPT1 inh confirm 49* and RNase T1 inh 61*.
For Cc1ccc(S(=O)(=O)N(C)C[C@H]2Oc3ccc(NC(=O)Nc4ccc(C(F)(F)F)cc4)cc3C(=O)N([C@@H](C)CO)C[C@H]2C)cc1 the results were Xi reactivation 0.
CC=Cc1ccc2n(c1=O)C[C@@H]1[C@@H](CO)[C@H](C(=O)NCC)[C@H]2N1Cc1ccccc1 (mixture of isomers) was read as Xi reactivation 0.
`CCc1cc(=O)oc2cc(C)c(CN3CCCCC3)c(O)c12` gave TPT1 inhibitor 0, aDG glyco act 0, CSN inh 23, Rpn11 block 6 and HNF4A DNA FP -5.
O=C(CCCN1C(=O)/C(=C\c2ccccc2)SC1=S)N1CCOCC1 was read as aDG glyco act 1, CSN inh 7, Rpn11 block -5, Xi reactivation 0 and HNF4A DNA FP 3.
For C[C@@H](NC(=O)C[C@@H]1C[C@@H]2c3cc(NC(=O)NC4CCCC4)ccc3O[C@@H]2[C@@H](CO)O1)c1ccccc1 the results were Xi reactivation 0.
Screening O=[N+]([O-])c1cccc(/C=C/c2nc(C=Nc3ccc4ccccc4c3)c(O)o2)c1 returned TPT1 inhibitor 33*, aDG glyco act 0, CSN inh 5, Rpn11 block 2, HNF4A DNA FP 4, TPT1 inh confirm 20 and RNase T1 inh 28*.
For O=C(O)Cc1sc(Nc2cccc3ccccc23)nc1-c1ccc(F)cc1 the results were aDG glyco act 0, CSN inh -1, Rpn11 block 6, Xi reactivation 0 and HNF4A DNA FP 5.
CN(C)c1ccc(/C=C2/SC(=O)N(CCN=C3NS(=O)(=O)c4ccccc43)C2=O)cc1 was read as TPT1 inhibitor 33*, aDG glyco act 0, CSN inh 4, Rpn11 block -25, Xi reactivation 1, HNF4A DNA FP 11, TPT1 inh confirm 28* and RNase T1 inh 38*.
Screening CCN(CC)CCNc1nc(-c2ccccc2)c2c(c1C#N)CC(C)(C)OC2 returned TPT1 inhibitor -3, aDG glyco act 0, CSN inh 2, Rpn11 block -1 and HNF4A DNA FP 0.
COc1ccc(CN(C)CC(=O)NC(C)c2ccccc2)c(OC)c1 (stereo unspecified) was read as TPT1 inhibitor 99*, aDG glyco act 0, CSN inh 3, Rpn11 block -6, Xi reactivation 0, HNF4A DNA FP 3, TPT1 inh confirm 8 and RNase T1 inh 10.
COCC(=O)Nc1ccc2c(c1)C(=O)N(C)C[C@H](OC)[C@H](C)CN(C(=O)NC(C)C)[C@@H](C)CO2 was read as Xi reactivation 0.
For COC(=O)c1ccccc1CSc1nsc(/C=C/N(C)C)c1C#N the results were TPT1 inhibitor 92*, aDG glyco act 0, CSN inh 16, HNF4A DNA FP 55*, TPT1 inh confirm 35* and RNase T1 inh 48*.
`COc1ccccc1NS(=O)(=O)c1cc([N+](=O)[O-])ccc1N/N=C/c1sc(N2CCOCC2)nc1-c1ccccc1` gave TPT1 inhibitor 97*, aDG glyco act -1, CSN inh 53*, Xi reactivation 2, HNF4A DNA FP 75*, TPT1 inh confirm 111* and RNase T1 inh 110*.
